# Legend:
# Type in all cases: functional
# [1] = tested on: Candida tropicalis; experiment: Antifungal activity against Candida tropicalis 156 after 48 hrs by broth microdilution method; conditions: Candida tropicalis, 156, 48 h
# [2] = tested on: Enterococcus sp.; experiment: Antibacterial activity against Enterococcus sp. J14365/08 after 48 hrs by broth microdilution method; conditions: J14365/08, 48 h
# Method in brief: (§1)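 Broth microdilution following […], with twofold compound dilutions in Mueller-Hinton bouillon. Incubated 24 and 48 h at 35 °C in the dark in a humid atmosphere. MIC (IC80) was taken as ≥80% growth reduction versus control, read visually and photometrically.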
# [3] = tested on: Aspergillus fumigatus; experiment: Antifungal activity against Aspergillus fumigatus 231 after 24 hrs by broth microdilution method; conditions: Aspergillus fumigatus, 231, 24 h
# [4] = tested on: Nakaseomyces glabratus; experiment: Antifungal activity against Candida glabrata 20/I after 48 hrs by broth microdilution method
# [5] = tested on: Staphylococcus aureus; experiment: Antibacterial activity against Staphylococcus aureus CCM 4516/08 after 24 hrs by broth microdilution method; conditions: CCM 4516/08, 24 h; method in brief: as §1
# [6] = tested on: Mycobacterium avium; experiment: Antimycobacterial activity against multidrug-resistant Mycobacterium avium 330/88 after 14 days by micromethod; conditions: 330/88, 336 h
# Method in brief: (§2)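 Micromethod in Sula semisynthetic medium, with compounds added as DMSO solutions at 1000, 500, 250, 125, 62, 32, 16, 8, 4, 2, 1, 0.5, 0.25. Inoculum dilutions: H37Rv 10^-3; M. avium 330/88 10^-5; M. kansasii 235/80 10^-4; M. kansasii 6509/96 10^-5. Incubated at 37 °C, read at 14 and 21 days, and at 7 days for M. kansasii. MIC was the lowest concentration inhibiting growth.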
# [7] = tested on: Lichtheimia corymbifera; experiment: Antifungal activity against Absidia corymbifera 272 after 48 hrs by broth microdilution method; conditions: Lichtheimia corymbifera, 272, 48 h
# [8] = tested on: Escherichia coli; experiment: Antibacterial activity against Escherichia coli CCM 4517 after 24 hrs by broth microdilution method; conditions: CCM 4517, 24 h; method in brief: as §1
# [9] = tested on: Aspergillus fumigatus; experiment: Antifungal activity against Aspergillus fumigatus 231 after 48 hrs by broth microdilution method; conditions: Aspergillus fumigatus, 231, 48 h
# [10] = tested on: Candida albicans; experiment: Antifungal activity against Candida albicans ATCC 44859 after 48 hrs by broth microdilution method; conditions: ATCC 44859, 48 h
# [11] = tested on: Mycobacterium kansasii; experiment: Antimycobacterial activity against Mycobacterium kansasii 235/80 after 14 days by micromethod; conditions: 235/80, 336 h; method in brief: as §2
# [12] = tested on: Staphylococcus aureus; experiment: Antibacterial activity against Staphylococcus aureus CCM 4516/08 after 48 hrs by broth microdilution method; conditions: CCM 4516/08, 48 h; method in brief: as §1
# [13] = tested on: Mycobacterium avium; experiment: Antimycobacterial activity against multidrug-resistant Mycobacterium avium 330/88 after 21 days by micromethod; conditions: 330/88, 504 h; method in brief: as §2
# [14] = tested on: Klebsiella pneumoniae; experiment: Antibacterial activity against Klebsiella pneumoniae D11750/08 after 24 hrs by broth microdilution method; conditions: D11750/08, 24 h; method in brief: as §1
# [15] = tested on: Mycobacterium kansasii; experiment: Antimycobacterial activity against Mycobacterium kansasii 6509/96 after 21 days by micromethod; conditions: 6509/96, 504 h; method in brief: as §2
# [16] = tested on: Mycobacterium tuberculosis; experiment: Antimycobacterial activity against Mycobacterium tuberculosis H37Rv 331/88 after 14 days by micromethod; conditions: H37Rv 331/88, 336 h; method in brief: as §2
# [17] = tested on: Trichosporon beigelii; experiment: Antifungal activity against Trichosporon beigelii 1188 after 48 hrs by broth microdilution method; conditions: Trichosporon beigelii, 1188, 48 h
# [18] = tested on: Mycobacterium kansasii; experiment: Antimycobacterial activity against Mycobacterium kansasii
# [19] = tested on: Lichtheimia corymbifera; experiment: Antifungal activity against Absidia corymbifera 272 after 24 hrs by broth microdilution method; conditions: Lichtheimia corymbifera, 272, 24 h
# [20] = tested on: Mycobacterium tuberculosis; experiment: Antimycobacterial activity against Mycobacterium tuberculosis H37Rv 331/88 after 21 days by micromethod; conditions: H37Rv 331/88, 504 h; method in brief: as §2
# [21] = tested on: Mycobacterium tuberculosis; experiment: Antimycobacterial activity against drug-sensitive Mycobacterium tuberculosis
# [22] = tested on: Nakaseomyces glabratus; experiment: Antifungal activity against Candida glabrata 20/I after 24 hrs by broth microdilution method
# [23] = tested on: Trichosporon beigelii; experiment: Antifungal activity against Trichosporon beigelii 1188 after 24 hrs by broth microdilution method; conditions: Trichosporon beigelii, 1188, 24 h
# [24] = tested on: Candida tropicalis; experiment: Antifungal activity against Candida tropicalis 156 after 24 hrs by broth microdilution method; conditions: Candida tropicalis, 156, 24 h
# [25] = tested on: Staphylococcus aureus; experiment: Antibacterial activity against methicillin-resistant Staphylococcus aureus H5996/08 after 48 hrs by broth microdilution method; conditions: H5996/08, 48 h; method in brief: as §1
# [26] = tested on: Candida albicans; experiment: Antifungal activity against Candida albicans ATCC 44859 after 24 hrs by broth microdilution method; conditions: ATCC 44859, 24 h
# [27] = tested on: Staphylococcus epidermidis; experiment: Antibacterial activity against Staphylococcus epidermidis H6966/08 after 24 hrs by broth microdilution method; conditions: H6966/08, 24 h; method in brief: as §1
# [28] = tested on: Enterococcus sp.; experiment: Antibacterial activity against Enterococcus sp. J14365/08 after 24 hrs by broth microdilution method; conditions: J14365/08, 24 h; method in brief: as §1
# [29] = tested on: Staphylococcus epidermidis; experiment: Antibacterial activity against Staphylococcus epidermidis H6966/08 after 48 hrs by broth microdilution method; conditions: H6966/08, 48 h; method in brief: as §1
# [30] = tested on: Mycobacterium kansasii; experiment: Antimycobacterial activity against Mycobacterium kansasii 235/80 after 7 days by micromethod; conditions: 235/80, 168 h; method in brief: as §2
# [31] = tested on: Pichia kudriavzevii; experiment: Antifungal activity against Candida krusei E28 after 48 hrs by broth microdilution method; conditions: E28, 48 h
# [32] = tested on: Mycobacterium avium; experiment: Antimycobacterial activity against Mycobacterium avium
# [33] = tested on: Pichia kudriavzevii; experiment: Antifungal activity against Candida krusei E28 after 24 hrs by broth microdilution method; conditions: E28, 24 h
# [34] = tested on: Escherichia coli; experiment: Antibacterial activity against Escherichia coli CCM 4517 after 48 hrs by broth microdilution method; conditions: CCM 4517, 48 h; method in brief: as §1
# [35] = tested on: Trichophyton mentagrophytes; experiment: Antifungal activity against Trichophyton mentagrophytes after 48 hrs by broth microdilution method
# [36] = tested on: Mycobacterium kansasii; experiment: Antimycobacterial activity against Mycobacterium kansasii 6509/96 after 14 days by micromethod; conditions: 6509/96, 336 h; method in brief: as §2
# [37] = tested on: Mycobacterium kansasii; experiment: Antimycobacterial activity against Mycobacterium kansasii 6509/96 after 7 days by micromethod; conditions: 6509/96, 168 h; method in brief: as §2
# [38] = tested on: Trichophyton mentagrophytes; experiment: Antifungal activity against Trichophyton mentagrophytes after 24 hrs by broth microdilution method
# [39] = tested on: Staphylococcus aureus; experiment: Antibacterial activity against methicillin-resistant Staphylococcus aureus H5996/08 after 24 hrs by broth microdilution method; conditions: H5996/08, 24 h; method in brief: as §1
# [40] = tested on: Mycobacterium kansasii; experiment: Antimycobacterial activity against Mycobacterium kansasii 235/80 after 21 days by micromethod; conditions: 235/80, 504 h; method in brief: as §2
# [41] = tested on: Klebsiella pneumoniae; experiment: Antibacterial activity against Klebsiella pneumoniae D11750/08 after 48 hrs by broth microdilution method; conditions: D11750/08, 48 h; method in brief: as §1
smiles,measurement,setting,value
CC(=O)N[C@@H](Cc1ccccc1)C(=O)Oc1cc(Cl)ccc1C(=O)Nc1ccc(Br)cc1,MIC,[1],> 125 µM
same,MIC,[2],125 µM
same,MIC,[3],62.5 µM
same,MIC,[4],> 125 µM
same,MIC,[5],0.98 µM
same,MIC,[6],4 µM
same,MIC,[7],62.5 µM
same,MIC,[8],15.6 µM
same,MIC,[9],> 125 µM
same,MIC,[10],> 125 µM
same,MIC,[11],4 µM
same,MIC,[12],1.95 µM
same,MIC,[13],8 µM
same,MIC,[14],> 125 µM
same,MIC,[15],8 µM
same,MIC,[16],2 µM
same,MIC,[17],62.5 µM
same,MIC,[18],1 µM
same,MIC,[19],15.6 µM
same,MIC,[20],4 µM
same,MIC,[21],1 µM
same,MIC,[22],> 125 µM
same,MIC,[23],15.6 µM
same,MIC,[24],> 125 µM
same,MIC,[25],7.81 µM
same,MIC,[26],> 125 µM
same,MIC,[27],0.98 µM
same,MIC,[28],7.81 µM
same,MIC,[29],1.95 µM
same,MIC,[30],2 µM
same,MIC,[31],> 125 µM
same,MIC,[32],1 µM
same,MIC,[33],> 125 µM
same,MIC,[34],125 µM
same,MIC,[35],15.6 µM
same,MIC,[36],4 µM
same,MIC,[37],4 µM
same,MIC,[38],7.81 µM
same,MIC,[39],0.98 µM
same,MIC,[40],4 µM
same,MIC,[41],> 125 µM
Nc1ccc(C(=O)O)c(O)c1 [AMINOSALICYLIC ACID],MIC,[6],32 µM
same,MIC,[11],1000 µM
same,MIC,[13],125 µM
same,MIC,[15],500 µM
same,MIC,[16],62.5 µM
same,MIC,[20],62.5 µM
same,MIC,[30],125 µM
same,MIC,[36],125 µM
same,MIC,[37],32 µM
same,MIC,[40],> 1000 µM
OC(Cn1cncn1)(Cn1cncn1)c1ccc(F)cc1F [FLUCONAZOLE],MIC,[1],> 125 µM
same,MIC,[3],> 125 µM
same,MIC,[4],3.91 µM
same,MIC,[7],> 125 µM
same,MIC,[9],> 125 µM
same,MIC,[10],0.12 µM
same,MIC,[17],0.48 µM
same,MIC,[19],> 125 µM
same,MIC,[22],0.98 µM
same,MIC,[23],0.24 µM
same,MIC,[24],0.12 µM
same,MIC,[26],0.06 µM
same,MIC,[31],15.6 µM
same,MIC,[33],3.91 µM
same,MIC,[35],3.91 µM
same,MIC,[38],1.95 µM
NNC(=O)c1ccncc1 [ISONIAZID],MIC,[6],> 250 µM
same,MIC,[11],> 250 µM
same,MIC,[13],> 250 µM
same,MIC,[15],4 µM
same,MIC,[16],0.5 µM
same,MIC,[20],0.5 µM
same,MIC,[30],> 250 µM
same,MIC,[36],4 µM
same,MIC,[37],2 µM
same,MIC,[40],> 250 µM

# — ChEMBL document CHEMBL1629494, “New amino acid esters of salicylanilides active against MDR-TB and other microbes” (Eur J Med Chem, 2010)
